In PubChem BioAssay:
Inconclusive results are not listed.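 How the source made its calls, unless noted: active means RAM network inhibition above 8.4% in each of two replicates, 3 SD over the compound average; inconclusive means above 8.4% inhibition in only one replicate; inactive means 8.4% inhibition or less in each replicate.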

Tests used:
[1] = OD615 S. cerevisiae growth inhibition, permissive medium, pilot counter-assay, permissive growth control for S. cerevisiae lifespan shortening project (AID 705;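 active means growth inhibition above 25% in both replicates, a cutoff set 3 SD above the mean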); conditions: OD615, 24 h, at 10 µM, active compounds read high
Procedure, shortened: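 System: Engineered DeaD yeast | Buffer or medium: SC raffinose/galactose permissive medium | Incubation: Cells pre-grown 4 h, then 24 h compound exposure, 30 °C humidified | Measured by: Absorbance (optical density) at 615 nm | Read-out: Reduction in yeast growth (OD615)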

[2] = Restrictive medium S. cerevisiae growth inhibition, OD615, pilot screen of yeast lifespan reduction project, restrictive growth control (AID 706;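 active means growth inhibition above a set limit, 3 SD over mean compound inhibition, in both replicates, cut at about 43% in these data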;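 further: modified DeaD lifespan yeast strain shifted to restrictive glucose medium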); conditions: OD615, 48 h, at 10 µM, active compounds read high
Procedure, shortened: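 Material: modified S. cerevisiae; Medium: glucose-based CSMM-D restrictive medium; Compound dosing: one concentration, 10 µM final, 0.25% DMSO; Incubation: 48 h compound exposure at 30 °C; Measured by: OD615.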

[3] = viability gain of MRP-1-high H69AR cells under doxorubicin, pilot screen, MRP-1 activator project, CellTiter-Glo, duplicate (AID 807;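 active means viability increase at or above a cutoff of the median across tested compounds plus 3 SD, cut at about 8.5% in these data, passing the limit was not always enough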;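 further: compound pretreatment 18-22 h then 72 h combined with doxorubicin; 0% = doxorubicin alone and 100% = vehicle without doxorubicin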); conditions: H69AR viability with doxorubicin, CellTiter-Glo luminescence; at 10 µM; active compounds read high
[4] = growth suppression of beta-catenin knockout HCT116, pilot screen, human colon tumor cells (AID 823;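 active means cell viability at or below a set limit in both duplicate runs, the limit being the all-compound median minus 4 SD, cut at about 23% in these data, passing the limit was not always enough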;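 further: 0% = wells killed by 20 µM Hyamine and 100% = untreated DMSO cell wells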); conditions: CellTiter-Glo, 60 h, at 10 µM, active compounds read low
[5] = growth suppression of PTEN-deleted HCT116, pilot screen, cell-based, HCT116 clonal line, CellTiter-Glo (AID 824;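 active means viability at or below 27.92% in each of two runs, the all-compound median minus 4 SD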;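 further: 0% = 20 µM Hyamine control and 100% = vehicle cell control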); conditions: 60 h, at 10 µM, active compounds read low
[6] = inhibitors of the yeast RAM network, pilot screen, dse1pr::URA3 reporter, 5-FOA selection (AID 869;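 active means inhibition over a set limit, the all-compound mean plus 3 SD, in both replicate runs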;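 further: 0% = DMSO wells with no growth and 100% = 10 µM 1-NA-PP1 with full growth; RAM network block rescues cells from 5-FOA so hits raise OD615 growth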); conditions: S. cerevisiae dse1pr::URA3 5-FOA growth, OD615, 2 d; at 10 µM; active compounds read high; strain carries analog-sensitive mutant Cbk1 kinase
[7] = RAM signaling pathway blockade in yeast – S. cerevisiae, Pdr1DBD-CYC8 efflux-inhibited sensitized strain, primary screen (AID 1298);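 further: 0% = DMSO untreated cells without growth and 100% = 10 µM 1-NA-PP1 full growth; higher means more yeast growth rescued from 5-FOA killing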; conditions: S. cerevisiae cbk1-as DSE1-URA3 strain, 5-FOA growth OD615, 2 d; at 50 µM; active compounds read high

CC1Cc2nc(SCC(=O)Nc3ccc4c(c3)OCO4)n(CCc3ccccc3)c(=O)c2S1 (centres undefined)
inactive: growth inhibition [1] -14% | growth inhibition [2] -23.8% | viability increase [3] -2.89% | viability [4] 94.4% | viability [5] 87.1% | inhibition [6] 2.35% | RAM network inhibition [7] 7.17%

COC(=O)Nc1c(C(=O)OC)cc(OC)c(OC)c1OC
inactive: growth inhibition [1] -3.62% | growth inhibition [2] -6.57% | viability increase [3] -2.87% | viability [4] 94.7% | viability [5] 97.4% | inhibition [6] -0.495% | RAM network inhibition [7] 4.86%

O=C(CN1CCOc2ccccc21)NCc1ccco1
inactive: growth inhibition [1] -11.6% | growth inhibition [2] -14.4% | viability increase [3] -4.51% | viability [4] 88.1% | viability [5] 82.9% | inhibition [6] 0.09% | RAM network inhibition [7] 0.05%

O=C(CC1Oc2ccccc2NC1=O)NCCc1ccccc1 (centres undefined)
inactive: growth inhibition [1] -0.525% | growth inhibition [2] 0.925% | viability increase [3] 0.98% | viability [4] 107% | viability [5] 105% | inhibition [6] 2.94% | RAM network inhibition [7] 9.58%

NC(=O)CSc1ncnc2c1oc1ccccc12
inactive: growth inhibition [1] -17.7% | growth inhibition [2] -9.65% | viability increase [3] -2.08% | viability [4] 99.5% | viability [5] 91.6% | inhibition [6] 0.41% | RAM network inhibition [7] 0.74%

CCOc1ccc(-c2nnc3n2N=C(c2ccc(OC)cc2)CS3)cc1
inactive: growth inhibition [1] -2.4% | growth inhibition [2] -3.84% | viability increase [3] -5.29% | viability [4] 84% | viability [5] 82% | inhibition [6] 1.72% | RAM network inhibition [7] 5.3%

Cc1ccc(/C=N/n2c(C)nnc2C)cc1
inactive: growth inhibition [1] -5.29% | growth inhibition [2] -2.88% | viability increase [3] -1.74% | viability [4] 87.4% | viability [5] 99.1% | inhibition [6] 0.135% | RAM network inhibition [7] 0.41%

COc1ccc(N2Cc3cccc(C(=O)O)c3C2=O)cc1
inactive: growth inhibition [1] -17.1% | growth inhibition [2] -1.34% | viability increase [3] -0.59% | viability [4] 104% | viability [5] 101% | inhibition [6] 1.5% | RAM network inhibition [7] 0.58%

COc1ccc(C2N(c3ccc(OC)cc3)C(=O)C3CCCN32)cc1 (centres undefined)
inactive: growth inhibition [1] -3.41% | growth inhibition [2] 2.04% | viability increase [3] -1.64% | viability [4] 106% | viability [5] 102% | inhibition [6] 0.67% | RAM network inhibition [7] -0.16%

COc1ccc(OCCOC(=O)Nc2ccccc2)cc1
inactive: growth inhibition [1] -13.2% | growth inhibition [2] -6.21% | viability increase [3] 1.53% | viability [4] 93.4% | viability [5] 94.1% | inhibition [6] 1.64% | RAM network inhibition [7] 5.48%

CCSC(C)CC1CC(=O)CC(=O)C1 (centres undefined)
inactive: growth inhibition [1] -11.7% | growth inhibition [2] 6.03% | viability increase [3] 0.29% | viability [4] 94% | viability [5] 89.9% | inhibition [6] 1.39% | RAM network inhibition [7] 2.13%

Cc1ccccc1-c1nnc(-c2ccc(Cl)cc2)o1
inactive: growth inhibition [1] -18.7% | growth inhibition [2] -20.9% | viability increase [3] -6.28% | viability [4] 77.9% | viability [5] 64.8% | inhibition [6] 4.19% | RAM network inhibition [7] 6.89%

COc1ccc(N(CC(=O)Nc2cccc(SC)c2)S(C)(=O)=O)cc1Cl
inactive: growth inhibition [1] -4.88% | growth inhibition [2] -9.05% | viability increase [3] -6.18% | viability [4] 77.7% | viability [5] 80.6% | inhibition [6] 0.975% | RAM network inhibition [7] 3.03%

Cn1cccc1Cc1nnc(SCC(=O)N2CCCCCC2)n1-c1ccc(F)cc1
inactive: growth inhibition [1] 0.935% | growth inhibition [2] 18% | viability increase [3] -1.67% | viability [4] 84% | viability [5] 88.5% | inhibition [6] 1.27% | RAM network inhibition [7] 4.48%

CCOC(=O)C1CCCN(C(=O)Cc2c(C(=O)O)[nH]c3ccccc23)C1 (centres undefined)
inactive: growth inhibition [1] -7.59% | growth inhibition [2] -0.39% | viability increase [3] -0.1% | viability [4] 97.3% | viability [5] 96.9% | inhibition [6] 0.53% | RAM network inhibition [7] 3.59%

COC(=O)c1cc(COc2ccc3c4c(c(=O)oc3c2)CCCC4)c(C)o1
inactive: growth inhibition [1] 2.28% | growth inhibition [2] 5.14% | viability increase [3] -0.68% | viability [4] 103% | viability [5] 100% | inhibition [6] 0.985% | RAM network inhibition [7] 3.78%

Cc1ccc(C(=O)Nc2ccc3c(c2)CCC3)o1
inactive: growth inhibition [1] -3.56% | growth inhibition [2] -9.54% | viability increase [3] -2.44% | viability [4] 77.5% | viability [5] 69.8% | inhibition [6] 0.895% | RAM network inhibition [7] -0.68%

CC1CCc2nn(CC(=O)NCCC3=CCCCC3)cc2C1 (centres undefined)
inactive: growth inhibition [1] 4.45% | growth inhibition [2] -4.16% | viability increase [3] -1.4% | viability [4] 101% | viability [5] 94.5% | inhibition [6] 0.595% | RAM network inhibition [7] 0.3%

COc1ccc(OC)c(C2C(C(N)=O)=C(C)Nc3nc(CCCO)nn32)c1 (centres undefined)
inactive: growth inhibition [1] -12.9% | growth inhibition [2] -20.6% | viability increase [3] 0.09% | viability [4] 97.3% | viability [5] 95.6% | inhibition [6] 1.61% | RAM network inhibition [7] 5.21%

CC(NC(=O)C1CCC1)c1ccc2c(c1)OCO2 (centres undefined)
inactive: growth inhibition [1] -10% | growth inhibition [2] -5.42% | viability increase [3] -2.08% | viability [4] 97.5% | viability [5] 91.7% | inhibition [6] 1.67% | RAM network inhibition [7] 0.83%

O=C(Nc1ccc2c(c1)OCO2)C1COc2ccccc2O1 (centres undefined)
inactive: growth inhibition [1] -13.5% | growth inhibition [2] -5.98% | viability increase [3] -3.15% | viability [4] 91.9% | viability [5] 99.8% | inhibition [6] 2.16% | RAM network inhibition [7] 3.35%

COc1cccc(C2c3c(oc4ccc(F)cc4c3=O)C(=O)N2CCCN2CCOCC2)c1 (centres undefined)
inactive: growth inhibition [1] -9.58% | growth inhibition [2] -6.59% | viability increase [3] -1.59% | viability [4] 105% | viability [5] 105% | inhibition [6] 1.25% | RAM network inhibition [7] 4.33%
